# Source: ChEMBL document CHEMBL1153852, “Steroidal lactones as inhibitors of 17beta-hydroxysteroid dehydrogenase type 5: chemical synthesis, enzyme inhibitory activity, and assessment of estrogenic and androgenic activities” (Eur J Med Chem, 2009)
# pIC50: −log10 of the molar value. Calls of active or inactive are those of the source. No cut-off for these calls is given here.
# How the values were obtained:
# [1] = target: T1, Aldo-keto reductase family 1 member C3 (Homo sapiens) (UniProt P42330); assay: Inhibition of human 17beta-HSD5 expressed in HEK293 cells assessed as enzyme-mediated transformation of [14C]-4-androstene-3,17-dione in to [14C]-testosterone at 3 uM after 18 hrs; type: cell-based
# T1 sequence (whole entry): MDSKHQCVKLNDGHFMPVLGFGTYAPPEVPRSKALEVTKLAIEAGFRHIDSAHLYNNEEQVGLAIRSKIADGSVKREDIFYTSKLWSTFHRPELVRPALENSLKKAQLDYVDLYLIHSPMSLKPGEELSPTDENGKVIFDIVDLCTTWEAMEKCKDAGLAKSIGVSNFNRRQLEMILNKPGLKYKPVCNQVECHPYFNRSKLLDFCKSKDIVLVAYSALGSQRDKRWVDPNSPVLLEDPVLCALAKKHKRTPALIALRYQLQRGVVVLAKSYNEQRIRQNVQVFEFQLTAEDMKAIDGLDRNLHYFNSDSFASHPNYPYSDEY
# How it was run: (§1)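 Intact HEK-293 cells stably over-expressing human 17β-HSD5, in freshly changed culture medium. [14C]-4-androstene-3,17-dione is added at 100 nM with inhibitor from an ethanolic solution; controls get ethanol only. After 18 h the conversion to [14C]-T is measured.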
# [2] = target: T1, Aldo-keto reductase family 1 member C3 (Homo sapiens); assay: Inhibition of human 17beta-HSD5 expressed in HEK293 cells assessed as enzyme-mediated transformation of [14C]-4-androstene-3,17-dione in to [14C]-testosterone at 0.3 uM after 18 hrs; type: cell-based; how it was run: as §1
# [3] = target: T2, Aldo-keto reductase family 1 member C3 (Homo sapiens, UniProt P42330); assay: Inhibition of human 17beta-HSD5 expressed in HEK293 cells assessed as enzyme-mediated transformation of [14C]-4-androstene-3,17-dione in to [14C]-testosterone after 18 hrs; type: cell-based
# T2 sequence (P42330 whole entry): T1 sequence (whole entry)
# How it was run: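 Intact HEK-293 cells stably over-expressing human 17β-HSD5, in fresh culture medium. [14C]-4-androstene-3,17-dione 0.1 μM with inhibitor added in ethanol (ethanol alone as control), 18 h.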
# [4] = target: T3, 17-beta-hydroxysteroid dehydrogenase type 3 (Homo sapiens) (UniProt P37058); assay: Inhibition of human 17beta-HSD3 expressed in HEK293 cells assessed as enzyme-mediated transformation of [14C]-4-androstene-3,17-dione in to [14C]-testosterone at 0.1 uM; type: cell-based
# T3 sequence (whole entry): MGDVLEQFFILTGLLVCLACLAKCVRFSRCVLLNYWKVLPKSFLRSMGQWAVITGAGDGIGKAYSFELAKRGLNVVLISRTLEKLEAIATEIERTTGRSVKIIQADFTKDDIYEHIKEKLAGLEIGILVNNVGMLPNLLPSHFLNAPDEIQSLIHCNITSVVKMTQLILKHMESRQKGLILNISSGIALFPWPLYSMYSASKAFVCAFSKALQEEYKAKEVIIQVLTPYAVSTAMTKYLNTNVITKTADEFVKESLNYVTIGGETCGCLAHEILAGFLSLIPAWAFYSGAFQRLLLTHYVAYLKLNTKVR
# [5] = target: T3, 17-beta-hydroxysteroid dehydrogenase type 3 (Homo sapiens); assay: Inhibition of human 17beta-HSD3 expressed in HEK293 cells assessed as enzyme-mediated transformation of [14C]-4-androstene-3,17-dione in to [14C]-testosterone at 1 uM; type: cell-based
# [6] = target: T4, 17-beta-hydroxysteroid dehydrogenase type 1 (Homo sapiens) (UniProt P14061); assay: Inhibition of human 17beta-HSD1 expressed in HEK293 cells assessed as enzyme-mediated transformation of [14C]-E1 in to [14C]-E2 at 0.1 uM; type: cell-based
# T4 sequence (whole entry): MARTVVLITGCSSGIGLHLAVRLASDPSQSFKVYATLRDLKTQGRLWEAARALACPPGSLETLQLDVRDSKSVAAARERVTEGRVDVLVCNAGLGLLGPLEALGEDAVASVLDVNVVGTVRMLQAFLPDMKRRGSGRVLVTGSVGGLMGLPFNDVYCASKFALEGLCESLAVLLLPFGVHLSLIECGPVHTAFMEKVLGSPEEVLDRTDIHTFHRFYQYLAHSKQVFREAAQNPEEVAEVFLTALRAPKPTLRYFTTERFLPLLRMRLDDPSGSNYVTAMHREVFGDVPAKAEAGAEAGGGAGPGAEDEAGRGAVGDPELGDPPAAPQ
# [7] = target: T4, 17-beta-hydroxysteroid dehydrogenase type 1 (Homo sapiens); assay: Inhibition of human 17beta-HSD1 expressed in HEK293 cells assessed as enzyme-mediated transformation of [14C]-E1 in to [14C]-E2 at 1 uM; type: cell-based
# [8] = target: T5, Progesterone receptor (Rattus norvegicus) (UniProt Q63449); assay: Binding affinity to rat uterus progesterone receptor at 0.01 uM
# T5 sequence (whole entry): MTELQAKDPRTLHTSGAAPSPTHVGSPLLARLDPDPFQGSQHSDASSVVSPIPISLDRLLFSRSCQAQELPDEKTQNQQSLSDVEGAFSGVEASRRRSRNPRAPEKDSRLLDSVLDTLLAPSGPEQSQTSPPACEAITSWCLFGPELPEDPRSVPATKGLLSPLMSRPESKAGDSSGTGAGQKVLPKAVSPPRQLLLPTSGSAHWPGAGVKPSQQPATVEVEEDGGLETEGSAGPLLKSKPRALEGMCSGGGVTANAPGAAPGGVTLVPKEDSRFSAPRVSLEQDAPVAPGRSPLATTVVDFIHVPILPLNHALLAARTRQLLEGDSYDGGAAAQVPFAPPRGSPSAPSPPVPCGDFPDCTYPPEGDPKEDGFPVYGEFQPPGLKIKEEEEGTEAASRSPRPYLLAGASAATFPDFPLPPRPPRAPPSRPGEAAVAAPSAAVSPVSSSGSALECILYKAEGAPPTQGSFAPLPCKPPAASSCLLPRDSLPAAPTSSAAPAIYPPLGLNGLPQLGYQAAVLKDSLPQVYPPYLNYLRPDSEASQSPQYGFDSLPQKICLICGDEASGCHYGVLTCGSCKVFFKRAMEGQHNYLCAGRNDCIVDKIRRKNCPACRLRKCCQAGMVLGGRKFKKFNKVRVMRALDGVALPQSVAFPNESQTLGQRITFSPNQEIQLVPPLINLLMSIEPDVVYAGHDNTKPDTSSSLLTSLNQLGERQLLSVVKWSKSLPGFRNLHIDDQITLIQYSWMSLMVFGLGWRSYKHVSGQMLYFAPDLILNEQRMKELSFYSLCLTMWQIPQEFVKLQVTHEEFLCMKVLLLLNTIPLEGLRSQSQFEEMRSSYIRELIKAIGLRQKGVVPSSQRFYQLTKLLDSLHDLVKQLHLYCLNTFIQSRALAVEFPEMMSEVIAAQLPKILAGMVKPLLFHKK
# [9] = target: T6, 17-beta-hydroxysteroid dehydrogenase type 2 (Homo sapiens) (UniProt P37059); assay: Inhibition of human 17beta-HSD2 expressed in HEK293 cells assessed as enzyme-mediated transformation of [14C]-testosterone in to [14C]-4-androstene-3,17-dione at 1 uM; type: cell-based
# T6 sequence (whole entry): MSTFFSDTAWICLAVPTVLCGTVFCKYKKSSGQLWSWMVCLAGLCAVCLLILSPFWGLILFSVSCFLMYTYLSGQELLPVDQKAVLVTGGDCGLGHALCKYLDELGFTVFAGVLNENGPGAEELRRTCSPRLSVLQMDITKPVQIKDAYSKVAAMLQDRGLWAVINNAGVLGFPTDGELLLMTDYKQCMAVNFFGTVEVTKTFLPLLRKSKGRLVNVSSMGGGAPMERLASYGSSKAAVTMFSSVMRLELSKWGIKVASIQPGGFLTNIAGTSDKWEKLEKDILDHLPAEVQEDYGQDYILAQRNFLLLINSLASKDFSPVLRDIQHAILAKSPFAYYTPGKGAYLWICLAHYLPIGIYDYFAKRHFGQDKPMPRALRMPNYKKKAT
# [10] = target: T6, 17-beta-hydroxysteroid dehydrogenase type 2 (Homo sapiens); assay: Inhibition of human 17beta-HSD2 expressed in HEK293 cells assessed as enzyme-mediated transformation of [14C]-testosterone in to [14C]-4-androstene-3,17-dione at 0.1 uM; type: cell-based
Structure (SMILES),inhibition [1] [%],inhibition [2] [%],pIC50 [3],further results
C[C@]12CCC3(CCC(=O)O3)CC1CC[C@@H]1[C@@H]2CC[C@@]2(C)[C@H]1CC[C@@]21CCC(=O)O1 (stereo not given in full),29,7,,
C[C@]12CC[C@@H]3c4ccc(O)cc4CC[C@H]3[C@@H]1CC[C@@]21CC=CC(=O)O1,92,79,7.31,
C=CCC1CC[C@@]2(CC[C@H]3[C@@H]4CCc5cc(O)ccc5[C@H]4CC[C@@]32C)OC1=O (mixture of isomers),91,68,6.97,
C[C@]12CCC(=O)CC1C(=O)C[C@@H]1[C@@H]2CC[C@@]2(C)[C@H]1CC[C@@]21CCC(=O)O1 (stereo not given in full),45,14,,
CC1CC(=O)O[C@]2(CC[C@H]3[C@@H]4CCc5cc(O)ccc5[C@H]4CC[C@@]32C)C1 (mixture of isomers),94,88,7.72,
C[C@]12CC[C@@H]3c4ccccc4CC[C@H]3[C@@H]1CC[C@@]21CCCC(=O)O1,95,93,8.00,inhibition [4]: 25%; inhibition [5]: 64%; inhibition [6]: 21%; inhibition [7]: 21%
C[C@]12CC[C@@H]3c4ccc(O)cc4CC[C@H]3[C@@H]1CC[C@@]21CCCCC(=O)O1,93,90,7.38,
COC1CC[C@@]2(CC[C@H]3[C@@H]4CCc5cc(O)ccc5[C@H]4CC[C@@]32C)O1 (stereo in doubt; 8),16,0,,
C[C@]12CC[C@@H]3c4ccc(O)cc4CC[C@H]3[C@@H]1CC[C@@]21CCC(=O)O1,79,47,,
C[C@]12CC[C@@H]3c4ccc(O)cc4CC[C@H]3[C@@H]1C[C@H]1CCC(=O)O[C@H]12,52,6,,
C[C@]12CCC(=O)C[C@@H]1CC[C@@H]1[C@@H]2CC[C@]2(C)[C@@H](O)CC[C@@H]12,,,,Activity [8]: 3%
C[C@]12CC[C@@H]3c4ccc(O)cc4CC[C@H]3[C@@H]1C[C@@H]1CCCC(=O)O[C@@H]12,91,70,7.18,
C[C@]12CC[C@@H]3c4ccc(O)cc4CC[C@H]3[C@@H]1CC[C@]21CCC(=O)O1,45,22,,
COC1CC[C@@]2(CC[C@H]3[C@@H]4CCc5cc(O)ccc5[C@H]4CC[C@@]32C)O1 (stereo in doubt; 7),4,0,,
COC(=O)C1CC[C@@]2(CC[C@H]3[C@@H]4CCc5cc(O)ccc5[C@H]4CC[C@@]32C)OC1=O (mixture of isomers),92,78,7.14,
C[C@@H]1C[C@H]2[C@@H]3CCC4=CC(=O)C=C[C@]4(C)[C@@]3(F)[C@@H](O)C[C@]2(C)[C@@]1(O)C(=O)CO,,,,Activity [8]: 0%
C[C@]12CCC(=O)CC1CC[C@@H]1[C@@H]2CC[C@@]2(C)[C@H]1CC[C@@]21CCC(=O)O1 (stereo not given in full),63,15,,
CCCC1CC[C@@]2(CC[C@H]3[C@@H]4CCc5cc(O)ccc5[C@H]4CC[C@@]32C)OC1=O (mixture of isomers),83,41,,
CC(=O)S[C@@H]1CC2=CC(=O)CC[C@]2(C)[C@H]2CC[C@@]3(C)[C@@H](CC[C@@]34CCC(=O)O4)[C@H]12,57,27,,
C[C@]12CC[C@@H]3c4ccc(O)cc4CC[C@H]3[C@@H]1CC[C@@H]2O,,,,Activity [8]: 6%
C[C@]12CCC(=O)C=C1CC[C@@H]1[C@@H]2CC[C@]2(C)C(=O)CC[C@@H]12,45,21,,
C[C@]12CC[C@@H]3c4ccc(O)cc4CC[C@H]3[C@@H]1C[C@@H]1CCC(=O)O[C@@H]12,85,55,,
C[C@]12CC[C@@H]3c4ccc(O)cc4CC[C@H]3[C@@H]1CC[C@@]21CCCC(=O)O1,95,92,7.70,Activity [9]: Active; inhibition [4]: 25%; Activity [10]: Active; inhibition [5]: 34%
C[C@]12CC[C@@H]3c4ccc(O)cc4CC[C@H]3[C@@H]1C[C@@H]1CC(=O)O[C@@H]12,62,30,,
C[C@]12CC[C@@H]3c4ccc(O)cc4CC[C@H]3[C@@H]1CC[C@@]21CCC(O)O1 (mixture of isomers),61,19,,
CC1CC[C@@]2(CC[C@H]3[C@@H]4CCc5cc(O)ccc5[C@H]4CC[C@@]32C)OC1=O (mixture of isomers),94,93,7.80,Activity [9]: Active; Activity [10]: Active
C[C@]12CCC(=O)C=C1CC[C@@H]1[C@@H]2CC[C@@]2(C)[C@H]1CC[C@@]21CCC(=O)O1,61,19,,
